Assay results: ChEMBL document CHEMBL2375290, “Nonclassical antifolates, part 3: synthesis, biological evaluation and molecular modeling study of some new 2-heteroarylthio-quinazolin-4-ones” (Eur J Med Chem, 2013)
Converted amounts (≈) assume the structure as drawn.

Assays:
UACC-62 = assay: Cytotoxicity against human UACC62 cells at 10 uM after 48 hrs by coulter counter analysis; format: functional; settings: UACC-62, 48 h, read-out: GI
T47D = assay: Cytotoxicity against human T47D cells at 10 uM after 48 hrs by coulter counter analysis; format: functional; settings: read-out: GI
NCI-H23 = assay: Cytotoxicity against human NCI-H23 cells at 10 uM after 48 hrs by coulter counter analysis; format: functional; settings: NCI-H23, 48 h, read-out: GI
MOLT-4 = assay: Cytotoxicity against human MOLT4 cells at 10 uM after 48 hrs by coulter counter analysis; format: functional; settings: MOLT-4, 48 h, read-out: GI
NCI-H226 = assay: Cytotoxicity against human NCI-H226 cells at 10 uM after 48 hrs by coulter counter analysis; format: functional; settings: NCI-H226, 48 h, read-out: GI
UO-31 = assay: Cytotoxicity against human UO31 cells at 10 uM after 48 hrs by coulter counter analysis; format: functional; settings: UO-31, 48 h, read-out: GI
OVCAR-4 = assay: Cytotoxicity against human OVCAR4 cells at 10 uM after 48 hrs by coulter counter analysis; format: functional; settings: OVCAR-4, 48 h, read-out: GI
SNB-19 = assay: Cytotoxicity against human SNB19 cells at 10 uM after 48 hrs by coulter counter analysis; format: functional; settings: SNB-19, 48 h, read-out: GI
MDA-MB-231 = assay: Cytotoxicity against human MDA-MB-231 cells at 10 uM after 48 hrs by coulter counter analysis; format: functional; settings: MDA-MB-231, 48 h, read-out: GI
LOX IMVI = assay: Cytotoxicity against human LOXIMVI cells at 10 uM after 48 hrs by coulter counter analysis; format: functional; settings: read-out: GI
IGROV-1 = assay: Cytotoxicity against human IGROV1 cells at 10 uM after 48 hrs by coulter counter analysis; format: functional; settings: IGROV-1, 48 h, read-out: GI
[1] = Cytotoxicity against human EKVX cells at 10 uM after 48 hrs by coulter counter analysis; format: functional; settings: read-out: GI
A549 = assay: Cytotoxicity against human A549/ATCC cells at 10 uM after 48 hrs by coulter counter analysis; format: functional; settings: A549, 48 h, read-out: GI
Dihydrofolate reductase = target: T1, Dihydrofolate reductase (Bos taurus, UniProt P00376); assay: Inhibition of bovine DHFR after 2 mins by spectrophotometry
T1 sequence (P00376 whole entry): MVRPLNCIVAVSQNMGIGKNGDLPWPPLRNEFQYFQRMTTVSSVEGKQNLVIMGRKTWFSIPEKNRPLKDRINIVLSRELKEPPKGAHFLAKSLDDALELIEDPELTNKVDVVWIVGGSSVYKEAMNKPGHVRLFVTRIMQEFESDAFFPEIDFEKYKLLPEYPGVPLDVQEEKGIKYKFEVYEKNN

Hs-578T = assay: Cytotoxicity against human Hs578T cells at 10 uM after 48 hrs by coulter counter analysis; format: functional; settings: read-out: GI
Bacillus subtilis [2] = assay: Antimicrobial activity against Bacillus subtilis after 24 hrs by micro-dilution susceptibility method; format: functional
In short: (§1)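 Broth microdilution in Müller-Hinton broth against S. aureus IFO 3060, B. subtilis IFO 3007, E. coli IFO 3301 and P. aeruginosa IFO 3448. These are the same standard strains used in the disc-diffusion primary screen. Compounds were solubilized in DMSO. MIC recorded as the minimal inhibitory concentration.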

Escherichia coli [3] = assay: Antimicrobial activity against Escherichia coli at 200 ug after 24 hrs by agar disc diffusion method; format: functional; settings: read-out: DIZ
SNB-75 = assay: Cytotoxicity against human SNB75 cells at 10 uM after 48 hrs by coulter counter analysis; format: functional; settings: SNB-75, 48 h, read-out: GI
CCRF-CEM = assay: Cytotoxicity against human CCRF-CEM cells at 10 uM after 48 hrs by coulter counter analysis; format: functional; settings: read-out: GI
SR = assay: Cytotoxicity against human SR cells at 10 uM after 48 hrs by coulter counter analysis; format: functional; settings: read-out: GI
CAKI-1 = assay: Cytotoxicity against human Caki1 cells at 10 uM after 48 hrs by coulter counter analysis; format: functional; settings: CAKI-1, 48 h, read-out: GI
RXF 393 = assay: Cytotoxicity against human RXF393 cells at 10 uM after 48 hrs by coulter counter analysis; format: functional; settings: RXF 393, 48 h, read-out: GI
Bacillus subtilis [4] = assay: Antimicrobial activity against Bacillus subtilis at 200 ug after 24 hrs by agar disc diffusion method; format: functional; settings: read-out: DIZ
Staphylococcus aureus [5] = assay: Antimicrobial activity against Staphylococcus aureus after 24 hrs by micro-dilution susceptibility method; format: functional; in short: as §1
RPMI-8226 = assay: Cytotoxicity against human RPMI8226 cells at 10 uM after 48 hrs by coulter counter analysis; format: functional; settings: RPMI-8226, 48 h, read-out: GI
[6] = Cytotoxicity against human NCI-ADR-RES cells at 10 uM after 48 hrs by coulter counter analysis; format: functional; settings: read-out: GI
Micrococcus luteus = assay: Antimicrobial activity against Micrococcus luteus at 200 ug after 24 hrs by agar disc diffusion method; format: functional; settings: read-out: DIZ
MCF7 = assay: Cytotoxicity against human MCF7 cells at 10 uM after 48 hrs by coulter counter analysis; format: functional; settings: MCF7, 48 h, read-out: GI
PC-3 = assay: Cytotoxicity against human PC3 cells at 10 uM after 48 hrs by coulter counter analysis; format: functional; settings: PC-3, 48 h, read-out: GI
Pseudomonas aeruginosa = assay: Antimicrobial activity against Pseudomonas aeruginosa at 200 ug after 24 hrs by agar disc diffusion method; format: functional; settings: read-out: DIZ
NCI-H522 = assay: Cytotoxicity against human NCI-H522 cells at 10 uM after 48 hrs by coulter counter analysis; format: functional; settings: NCI-H522, 48 h, read-out: GI
SF-295 = assay: Cytotoxicity against human SF295 cells at 10 uM after 48 hrs by coulter counter analysis; format: functional; settings: SF-295, 48 h, read-out: GI
Staphylococcus aureus [7] = assay: Antimicrobial activity against Staphylococcus aureus at 200 ug after 24 hrs by agar disc diffusion method; format: functional; settings: read-out: DIZ
SN12C = assay: Cytotoxicity against human SN12C cells at 10 uM after 48 hrs by coulter counter analysis; format: functional; settings: read-out: GI
MDA-MB-435 = assay: Cytotoxicity against human MDA-MB-435 cells at 10 uM after 48 hrs by coulter counter analysis; format: functional; settings: MDA-MB-435, 48 h, read-out: GI
Malme-3M = assay: Cytotoxicity against human MALME-3M cells at 10 uM after 48 hrs by coulter counter analysis; format: functional; settings: read-out: GI
HL-60(TB) = assay: Cytotoxicity against human HL-60(TB) cells at 10 uM after 48 hrs by coulter counter analysis; format: functional; settings: HL-60, 48 h, read-out: GI
SK-MEL-5 = assay: Cytotoxicity against human SK-MEL-5 cells at 10 uM after 48 hrs by coulter counter analysis; format: functional; settings: SK-MEL-5, 48 h, read-out: GI
A498 = assay: Cytotoxicity against human A498 cells at 10 uM after 48 hrs by coulter counter analysis; format: functional; settings: A498, 48 h, read-out: GI
Escherichia coli [8] = assay: Antimicrobial activity against Escherichia coli after 24 hrs by micro-dilution susceptibility method

| Structure (SMILES) | inhibition of growth at 10 µM (UACC-62) | inhibition of growth at 10 µM (T47D) | inhibition of growth at 10 µM (NCI-H23) | inhibition of growth at 10 µM (MOLT-4) | inhibition of growth at 10 µM (NCI-H226) | inhibition of growth at 10 µM (UO-31) | inhibition of growth at 10 µM (OVCAR-4) | inhibition of growth at 10 µM (SNB-19) | inhibition of growth at 10 µM (MDA-MB-231) | inhibition of growth at 10 µM (LOX IMVI) | inhibition of growth at 10 µM (IGROV-1) | IC50 (Dihydrofolate reductase) | MIC (Bacillus subtilis [2]) | zone of inhibition at 200 µg/disc (Escherichia coli [3]) | zone of inhibition at 200 µg/disc (Bacillus subtilis [4]) | MIC (Staphylococcus aureus [5]) | zone of inhibition at 200 µg/disc (Micrococcus luteus) | zone of inhibition at 200 µg/disc (Pseudomonas aeruginosa) | zone of inhibition at 200 µg/disc (Staphylococcus aureus [7]) | MIC (Escherichia coli [8]) | also measured |
| --- | --- | --- | --- | --- | --- | --- | --- | --- | --- | --- | --- | --- | --- | --- | --- | --- | --- | --- | --- | --- | --- |
| Cc1ccc2nc(Sc3ncccc3C(=O)O)n(-c3ccccc3)c(=O)c2c1 | < 10% | < 10% | < 10% | < 10% | < 10% | 12.1% | < 10% | < 10% | < 10% | < 10% | < 10% | 8 µM | 4 µg/mL (≈ 10.3 µM) | 16 mm | 22 mm | 4 µg/mL (≈ 10.3 µM) | 14 mm | 12 mm | 20 mm | – | inhibition of growth at 10 µM [1]: < 10%; inhibition of growth at 10 µM (A549): < 10%; inhibition of growth at 10 µM (Hs-578T): < 10%; inhibition of growth at 10 µM (SNB-75): < 10%; inhibition of growth at 10 µM (CCRF-CEM): < 10%; inhibition of growth at 10 µM (SR): < 10%; inhibition of growth at 10 µM (CAKI-1): 13.1%; inhibition of growth at 10 µM (RXF 393): < 10%; inhibition of growth at 10 µM (RPMI-8226): 10.4%; inhibition of growth at 10 µM [6]: < 10%; inhibition of growth at 10 µM (MCF7): < 10%; inhibition of growth at 10 µM (PC-3): 11.7%; inhibition of growth at 10 µM (NCI-H522): < 10%; inhibition of growth at 10 µM (SF-295): < 10%; inhibition of growth at 10 µM (SN12C): < 10%; inhibition of growth at 10 µM (MDA-MB-435): < 10%; inhibition of growth at 10 µM (Malme-3M): < 10%; inhibition of growth at 10 µM (HL-60(TB)): < 10%; inhibition of growth at 10 µM (SK-MEL-5): < 10%; inhibition of growth at 10 µM (A498): < 10% |
| CCOC(=O)c1nc(N)sc1Sc1nc2ccc(Cl)cc2c(=O)n1Cc1ccccc1 | – | – | – | – | – | – | – | – | – | – | – | 1 µM | 2 µg/mL (≈ 4.23 µM) | 20 mm | 22 mm | 4 µg/mL (≈ 8.46 µM) | 14 mm | 8 mm | 20 mm | 4 µg/mL (≈ 8.46 µM) | – |
| COc1cc2nc(Sc3cc([N+](=O)[O-])ccc3C(=O)O)n(-c3ccccc3)c(=O)c2cc1OC | – | – | – | – | – | – | – | – | – | – | – | 10 µM | 4 µg/mL (≈ 8.34 µM) | 22 mm | 20 mm | 8 µg/mL (≈ 16.7 µM) | 8 mm | 8 mm | 18 mm | 2 µg/mL (≈ 4.17 µM) | – |
| CCOC(=O)c1nc(N)sc1Sc1nc2ccc(C)cc2c(=O)n1-c1ccccc1 | – | – | – | – | – | – | – | – | – | – | – | 1 µM | 2 µg/mL (≈ 4.56 µM) | 18 mm | 26 mm | 2 µg/mL (≈ 4.56 µM) | 14 mm | 12 mm | 24 mm | 4 µg/mL (≈ 9.12 µM) | – |
| Nc1ncc(Sc2nc3ccc(Cl)cc3c(=O)n2-c2ccccc2)s1 | < 10% | 19.1% | 10.9% | < 10% | 25.7% | < 10% | < 10% | < 10% | 21.5% | 11.2% | < 10% | 4 µM | 4 µg/mL (≈ 10.3 µM) | 8 mm | 22 mm | 8 µg/mL (≈ 20.7 µM) | 14 mm | 8 mm | 18 mm | – | inhibition of growth at 10 µM [1]: 12.9%; inhibition of growth at 10 µM (A549): < 10%; inhibition of growth at 10 µM (Hs-578T): < 10%; inhibition of growth at 10 µM (SNB-75): < 10%; inhibition of growth at 10 µM (CCRF-CEM): < 10%; inhibition of growth at 10 µM (SR): 29.1%; inhibition of growth at 10 µM (CAKI-1): 24.1%; inhibition of growth at 10 µM (RXF 393): < 10%; inhibition of growth at 10 µM (RPMI-8226): < 10%; inhibition of growth at 10 µM [6]: < 10%; inhibition of growth at 10 µM (MCF7): 19%; inhibition of growth at 10 µM (PC-3): 10.2%; inhibition of growth at 10 µM (NCI-H522): 14%; inhibition of growth at 10 µM (SF-295): < 10%; inhibition of growth at 10 µM (SN12C): < 10%; inhibition of growth at 10 µM (MDA-MB-435): < 10%; inhibition of growth at 10 µM (Malme-3M): < 10%; inhibition of growth at 10 µM (HL-60(TB)): < 10%; inhibition of growth at 10 µM (SK-MEL-5): < 10%; inhibition of growth at 10 µM (A498): < 10% |
